Laboratory results published in ChEMBL document CHEMBL4680284, “Doxorubicin and Aclarubicin: Shuffling Anthracycline Glycans for Improved Anticancer Agents” (J Med Chem, 2020).
Activity calls are given as the source filed them. The calls are words filed in the database; no cut-off is given here.

Key:
MEL-JUSO [1] = experiment: Induction of histone eviction in human MEL-JUSO cells assessed as release of photoactivated green fluorescent protein-labeled histone H2A at 10 uM incubated for 2 hrs by time-lapse confocal microscopy; format: functional, cell-based
In short: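 MelJuSo cells stably expressing PAGFP-H2A were kept in IMDM with 8% FCS and G-418. Nuclear regions were photoactivated and 10 μM drug was added. Time-lapse confocal imaging (63× lens, climate chamber) followed the loss of fluorescence from the activated regions. Values are mean ± SD of 10–20 cells from at least three independent experiments.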

PC-3 = experiment: Cytotoxicity in human PC-3 cells assessed as reduction in cell viability incubated for 2 hrs by Cell-titer-blue assay; format: functional, cell-based; details: PC-3, 2 h
In short: (§1)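 The drugs were then removed and the cells grown a further 72 h before a CellTiter-Blue viability read. Survival was normalized to the untreated control and background-corrected, with mean ± SD from three experiments. Culture was at 37 °C in 5% CO2.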

DNA [2] = experiment: Induction of DNA damage in human K562 cells assessed as induction of DNA break formation by measuring H2AX phosphorylation at 10 uM incubated for 2 hrs by Western blot analysis; format: cell-based
In short: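 K562 cells were given 10 μM drug for 2 h, then washed extensively. They were lysed in SDS sample buffer (2% SDS, 60 mM Tris–HCl pH 6.8) and run on SDS-PAGE. Blots were probed for γH2AX (1:1000), with β-actin (1:10000) as the loading control. The γH2AX signal was quantified relative to actin.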

MEL-JUSO [3] = experiment: Cytotoxicity in human MEL-JUSO cells assessed as reduction in cell viability incubated for 2 hrs by Cell-titer-blue assay; format: functional, cell-based; in short: as §1
DNA [4] = experiment: Induction of DNA damage in human K562 cells assessed as induction of DNA break formation by measuring H2AX phosphorylation at 10 uM incubated for 2 hrs by constant-field gel […] method; format: cell-based
In short: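 K562 cells were exposed to 10 μM drug for 2 h and washed extensively. DNA double-strand breaks were then resolved by constant-field gel electrophoresis and the images quantified. Results are mean ± SD of three independent experiments.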

[5] = molecular target: DNA topoisomerase 2-alpha (Homo sapiens) (UniProt P11388); experiment: Induction of relocalization of GFP-tagged Topo2a (unknown origin) expressed in human MEL-JUSO cells at 10 uM incubated for 15 mins; format: cell-based
In short: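 MelJuSo cells were transiently transfected with a TopoIIα-GFP construct and imaged live by confocal microscopy. Relocalization of TopoIIα was expressed as a fractional distance.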

HCT-116 = experiment: Cytotoxicity in human HCT-116 cells assessed as reduction in cell viability incubated for 2 hrs by Cell-titer-blue assay; format: functional, cell-based; details: HCT-116, 2 h; in short: as §1
DU-145 = experiment: Cytotoxicity in human DU-145 cells assessed as reduction in cell viability incubated for 2 hrs by Cell-titer-blue assay; format: functional, cell-based; details: DU-145, 2 h; in short: as §1
K562 = experiment: Cytotoxicity in human K562 cells assessed as reduction in cell viability incubated for 2 hrs by Cell-titer-blue assay; format: functional, cell-based; details: K562, 2 h
In short: as §1, with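 “CO2. Media with 8% FCS were RPMI-1640 (DU145, HCT116, K562, PC3), IMDM (MelJuSo) and DMEM (U87).” for “CO2.”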

U-87 MG = experiment: Cytotoxicity in human U87 cells assessed as reduction in cell viability incubated for 2 hrs by Cell-titer-blue assay; format: functional, cell-based, U-87MG ATCC; in short: as §1
[6] = Drug uptake in human K562 cells at 1 uM by flow cytometry relative to aclarubicin; format: ADME, cell-based; details: k562, 1 µM
In short: (§2)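 K562 cells in RPMI-1640 with 8% FCS were exposed to 1 μM drug for 2 h. They were then washed, collected and fixed with paraformaldehyde. The intrinsic anthracycline fluorescence was read by flow cytometry with a 561 nm laser and a 610/20 nm detector.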

[7] = Drug uptake in human K562 cells at 1 uM by flow cytometry relative to doxorubicin; format: ADME, cell-based; details: k562, 1 µM; in short: as §2

Chain of DNA topoisomerase 2-alpha (Homo sapiens) (P11388 whole entry): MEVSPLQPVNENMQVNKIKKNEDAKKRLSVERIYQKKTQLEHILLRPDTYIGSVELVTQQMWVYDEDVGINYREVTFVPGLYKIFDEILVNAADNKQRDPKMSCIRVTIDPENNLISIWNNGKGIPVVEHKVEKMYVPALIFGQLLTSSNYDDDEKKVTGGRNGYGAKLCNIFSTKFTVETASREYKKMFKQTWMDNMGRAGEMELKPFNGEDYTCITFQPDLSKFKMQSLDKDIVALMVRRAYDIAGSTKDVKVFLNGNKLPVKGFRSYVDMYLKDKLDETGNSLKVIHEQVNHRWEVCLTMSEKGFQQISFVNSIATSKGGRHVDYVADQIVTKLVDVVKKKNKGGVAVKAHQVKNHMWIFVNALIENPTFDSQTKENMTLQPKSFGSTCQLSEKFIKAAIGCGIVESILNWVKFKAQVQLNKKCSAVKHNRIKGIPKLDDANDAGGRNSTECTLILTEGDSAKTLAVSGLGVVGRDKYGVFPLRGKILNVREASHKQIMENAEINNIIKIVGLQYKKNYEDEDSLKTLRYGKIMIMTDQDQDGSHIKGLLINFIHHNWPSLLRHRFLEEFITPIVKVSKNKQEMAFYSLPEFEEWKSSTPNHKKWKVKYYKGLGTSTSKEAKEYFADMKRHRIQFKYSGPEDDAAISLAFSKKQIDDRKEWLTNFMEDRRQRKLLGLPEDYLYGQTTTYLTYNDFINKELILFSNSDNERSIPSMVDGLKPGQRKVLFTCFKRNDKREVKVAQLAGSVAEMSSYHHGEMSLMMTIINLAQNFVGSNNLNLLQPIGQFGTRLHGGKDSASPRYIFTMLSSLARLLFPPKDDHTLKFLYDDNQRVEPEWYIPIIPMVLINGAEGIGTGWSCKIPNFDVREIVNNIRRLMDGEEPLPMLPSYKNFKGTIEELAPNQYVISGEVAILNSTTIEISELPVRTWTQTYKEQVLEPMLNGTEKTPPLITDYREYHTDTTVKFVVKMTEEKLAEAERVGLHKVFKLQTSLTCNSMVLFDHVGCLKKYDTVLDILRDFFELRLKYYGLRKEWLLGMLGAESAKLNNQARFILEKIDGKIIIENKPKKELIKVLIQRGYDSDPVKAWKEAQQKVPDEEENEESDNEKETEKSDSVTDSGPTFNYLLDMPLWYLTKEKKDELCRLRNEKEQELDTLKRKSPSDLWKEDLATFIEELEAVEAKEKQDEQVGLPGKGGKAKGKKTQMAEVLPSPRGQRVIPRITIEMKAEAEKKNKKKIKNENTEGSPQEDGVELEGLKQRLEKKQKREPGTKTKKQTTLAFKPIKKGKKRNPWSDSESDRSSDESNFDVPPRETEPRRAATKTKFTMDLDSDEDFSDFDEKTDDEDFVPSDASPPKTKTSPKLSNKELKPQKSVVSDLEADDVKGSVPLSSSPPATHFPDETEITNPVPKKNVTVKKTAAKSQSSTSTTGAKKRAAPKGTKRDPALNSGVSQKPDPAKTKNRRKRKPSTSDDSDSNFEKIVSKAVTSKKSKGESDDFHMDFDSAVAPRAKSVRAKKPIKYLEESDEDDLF

SMILES	Activity (MEL-JUSO [1])	IC50 (PC-3) [nM]	Activity (DNA [2])	IC50 (MEL-JUSO [3]) [nM]	Activity (DNA [4])	Activity ([5]; filed as modulator)	IC50 (HCT-116) [nM]	IC50 (DU-145) [nM]	IC50 (K562) [nM]	IC50 (U-87 MG) [nM]	Drug uptake [6]	Activity [5]	Drug uptake [7]	fold change (FC) [7]
CC[C@@]1(O)C[C@H](O[C@H]2C[C@H](N(C)C)[C@H](O[C@H]3C[C@H](O)[C@H](O[C@H]4CCC(=O)[C@H](C)O4)[C@H](C)O3)[C@H](C)O2)c2c(cc3c(c2O)C(=O)c2c(O)cccc2C3=O)[C@H]1C(=O)OC [ACLARUBICIN]	Active	101	inactive	48	inactive	Active	40	129	76	137	–	–	–	–
CC[C@@]1(O)C[C@H](O[C@H]2C[C@H](N)[C@H](O)[C@H](C)O2)c2c(cc3c(c2O)C(=O)c2c(O)cccc2C3=O)[C@H]1C(=O)OC	inactive	–	inactive	–	inactive	Active	–	–	–	–	Not Active	–	–	–
COc1cccc2c1C(=O)c1c(O)c3c(c(O)c1C2=O)C[C@@](O)(C(=O)CO)C[C@@H]3O[C@H]1C[C@H](N)[C@H](O[C@H]2C[C@H](O)[C@H](O)[C@H](C)O2)[C@H](C)O1	inactive	–	inactive	–	inactive	–	–	–	–	–	–	inactive	Not Active	–
COc1cccc2c1C(=O)c1c(O)c3c(c(O)c1C2=O)C[C@@](O)(C(=O)CO)C[C@@H]3O[C@H]1C[C@H](N(C)C)[C@H](O[C@H]2C[C@H](O)[C@H](O)[C@H](C)O2)[C@H](C)O1	Active	3200	inactive	1570	inactive	Active	1370	3200	2410	603	–	–	Not Active	–
CC[C@@]1(O)C[C@H](O[C@H]2C[C@H](N(C)C)[C@H](O[C@H]3C[C@H](O)[C@H](O)[C@H](C)O3)[C@H](C)O2)c2c(cc3c(c2O)C(=O)c2c(O)cccc2C3=O)[C@H]1C(=O)OC	Active	383	inactive	423	inactive	Active	261	509	211	448	Active	–	–	–
COc1cccc2c1C(=O)c1c(O)c3c(c(O)c1C2=O)C[C@@](O)(C(=O)CO)C[C@@H]3O[C@H]1C[C@H](N)[C@H](O[C@H]2C[C@H](O)[C@H](O[C@H]3CCC(=O)[C@H](C)O3)[C@H](C)O2)[C@H](C)O1	inactive	1540	Active	1810	Active	Active	1860	1360	1400	2210	–	–	Not Active	–
COc1cccc2c1C(=O)c1c(O)c3c(c(O)c1C2=O)C[C@@](O)(C(=O)CO)C[C@@H]3O[C@H]1C[C@H](N)[C@H](O)[C@H](C)O1 [DOXORUBICIN]	Active	1140	Active	237	Active	Active	579	534	361	381	–	–	–	–
CC[C@@]1(O)C[C@H](O[C@H]2C[C@H](N)[C@H](O[C@H]3C[C@H](O)[C@H](O[C@H]4CCC(=O)[C@H](C)O4)[C@H](C)O3)[C@H](C)O2)c2c(cc3c(c2O)C(=O)c2c(O)cccc2C3=O)[C@H]1C(=O)OC	inactive	–	inactive	–	inactive	Active	–	–	3040	–	Active	–	–	–
COc1cccc2c1C(=O)c1c(O)c3c(c(O)c1C2=O)C[C@@](O)(C(=O)CO)C[C@@H]3O[C@H]1C[C@H](N(C)C)[C@H](O[C@H]2C[C@H](O)[C@H](O[C@H]3CCC(=O)[C@H](C)O3)[C@H](C)O2)[C@H](C)O1	Active	34	inactive	7	inactive	Active	8	17	26	33	–	–	–	4
